Columns and labels:
TLX-5 [1] = assay: In vivo antitumor activity against the TLX5 lymphoma cell line in mouse species CBA/CA after intraperitoneal administration (inoculum cells-2x10E5,sc) at the dose of 80 mg/kg; type: functional
Summary of the method: (§1)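 CBA/CA mice were inoculated with 2 × 10^5 TLX5 lymphoma cells. Drug given intraperitoneally in 10% Me2SO in arachis oil, 5 mice per dose, and the experiment lasted 60 days. Survivors at 60 days were recorded. T/C % = mean death day of treated animals / mean death day of control animals.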

TLX-5 [2] = assay: In vivo antitumor activity against the TLX5 lymphoma cell line in mouse species CBA/CA after intraperitoneal administration (inoculum cells-2x10E5,sc) at the dose of 20 mg/kg; type: functional; summary of the method: as §1
L1210 [3] = assay: In vivo antitumor activity against the L1210 leukemia cell line in mouse species B6D2F1 after intraperitoneal administration (inoculum cells-10E5,ip) at the dose of 200 mg/kg; type: functional
L1210 [4] = assay: In vivo antitumor activity against the L1210 leukemia cell line in mouse species B6D2F1 after intraperitoneal administration (inoculum cells-10E5,ip) at the dose of 100 mg/kg on 7th day; type: functional
L1210 [5] = assay: In vivo antitumor activity against the L1210 leukemia cell line in mouse species B6D2F1 after intraperitoneal administration (inoculum cells-10E5,ip) at the dose of 200 mg/kg on 7th day; type: functional
TLX-5 [6] = assay: (§2) In vivo antitumor activity against the TLX5 lymphoma cell line in mouse species CBA/CA after intraperitoneal administration (inoculum cells-2x10E5,sc) at the dose of 40 mg/kg on 5th day; type: functional
TLX-5 [7] = assay: (§3) In vivo antitumor activity against the TLX5 lymphoma cell line in mouse species CBA/CA after intraperitoneal administration (inoculum cells-2x10E5,sc) at the dose of 40 mg/kg; type: functional; summary of the method: as §1
TLX-5 [8] = assay: In vivo antitumor activity against the TLX5 lymphoma cell line in mouse species CBA/CA after intraperitoneal administration (inoculum cells-2x10E5,sc) at the dose of 10 mg/kg; type: functional
TLX-5 [9] = assay: In vivo antitumor activity against the TLX5 lymphoma cell line in mouse species CBA/CA after intraperitoneal administration (inoculum cells-2x10E5,sc) at the dose of 80 mg/kg on 5th day; type: functional
L1210 [10] = assay: In vivo antitumor activity against the L1210 leukemia cell line in mouse species B6D2F1 after intraperitoneal administration (inoculum cells-10E5,ip) at the dose of 100 mg/kg; type: functional
TLX-5 [11] = assay: In vivo antitumor activity against the TLX5 lymphoma cell line in mouse species CBA/CA after intraperitoneal administration (inoculum cells-2x10E5,sc) at the dose of 20 mg/kg on 5th day; type: functional
TLX-5 [12] = assay: In vivo antitumor activity against the TLX5 lymphoma cell line in mouse species CBA/CA after intraperitoneal administration (inoculum cells-2x10E5,sc) at the dose of 160 mg/kg; type: functional; summary of the method: as §1
L1210 [13] = assay: In vivo antitumor activity against the L1210 leukemia cell line in mouse species B6D2F1 after intraperitoneal administration (inoculum cells-10E5,ip) at the dose of 50 mg/kg on 7th day; type: functional
TLX-5 [14] = assay: In vivo antitumor activity against the TLX5 lymphoma cell line in mouse species CBA/CA after intraperitoneal administration (inoculum cells-2x10E5,sc) at the dose of 10 mg/kg on 5th day; type: functional
TLX-5 [15] = assay: In vivo antitumor activity against the TLX5 lymphoma cell line in mouse species CBA/CA after intraperitoneal administration (inoculum cells-2x10E5,sc) at the dose of 160 mg/kg on 5th day; type: functional
L1210 [16] = assay: In vivo antitumor activity against the L1210 leukemia cell line in mouse species B6D2F1 after intraperitoneal administration (inoculum cells-10E5,ip) at the dose of 50 mg/kg; type: functional
TLX-5 [17] = assay: In vivo antitumor activity against the TLX5 lymphoma cell line in mouse species CBA/CA after intraperitoneal administration (inoculum cells-2x10E5,sc) at the dose of 160 mg/kg
TLX-5 [18] = assay: In vivo antitumor activity against the TLX5 lymphoma cell line in mouse species CBA/CA after intraperitoneal administration (inoculum cells-2x10E5,ip) at the dose of 320 mg/kg on 5th day; type: functional
TLX-5 [19] = assay: In vivo antitumor activity against the TLX5 lymphoma cell line in mouse species CBA/CA after intraperitoneal administration (inoculum cells-2x10E5,ip) at the dose of 80 mg/kg on 5th day; type: functional
TLX-5 [20] = assay: In vivo antitumor activity against the TLX5 lymphoma cell line in mouse species CBA/CA after intraperitoneal administration (inoculum cells-2x10E5,ip) at the dose of 80 mg/kg; type: functional; summary of the method: as §1
TLX-5 [21] = assay: In vivo antitumor activity against the TLX5 lymphoma cell line in mouse species CBA/CA after intraperitoneal administration (inoculum cells-2x10E5,ip) at the dose of 160 mg/kg on 5th day; type: functional
L1210 [22] = assay: In vivo antitumor activity against the L1210 leukemia cell line in mouse species B6D2F1 after peroral administration (inoculum cells-10E5,iv) at the dose of 200 mg/kg; type: functional; conditions: route oral
TLX-5 [23] = assay: as §3; type: functional; remark: listed apart in the source
Summary of the method: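 CBA/CA mice were implanted sc with 2 × 10^5 TLX5 lymphoma cells. Compound was given ip on day 3 in 10% Me2SO in arachis oil, over 60 days, in groups of 5. T/C% = mean death day of treated/mean death day of controls. Survivors to day 60 were counted.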

L1210 [24] = assay: In vivo antitumor activity against the L1210 leukemia cell line in mouse species B6D2F1 after peroral administration (inoculum cells-10E5,iv) at the dose of 50 mg/kg; type: functional; conditions: route oral
TLX-5 [25] = assay: In vivo antitumor activity against the TLX5 lymphoma cell line in mouse species CBA/CA after intraperitoneal administration (inoculum cells-2x10E5,sc) at the dose of 320 mg/kg on 5th day; type: functional
L1210 [26] = assay: In vivo antitumor activity against the L1210 leukemia cell line in mouse species B6D2F1 after peroral administration (inoculum cells-10E5,iv) at the dose of 100 mg/kg; type: functional; conditions: route oral
TLX-5 [27] = assay: as §2; type: functional; summary of the method: as §1; remark: listed apart in the source
L1210 [28] = assay: In vivo antitumor activity against the L1210 leukemia cell line in mouse species B6D2F1 after peroral administration (inoculum cells-10E5,iv) at the dose of 200 mg/kg on 7th day; type: functional; conditions: route oral
Summary of the method: (§4)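 B6D2F1 mice were inoculated with 10^5 L1210 leukemia cells, ip or iv as the line states. Compound was given orally as a suspension in 1% (carboxymethyl)cellulose in water, dosed on day 1 or 3, over 28–39 days. T/C% = mean death day of treated/mean death day of controls. Survivors to the end were counted in groups of 7–8.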

L1210 [29] = assay: In vivo antitumor activity against the L1210 leukemia cell line in mouse species B6D2F1 after peroral administration (inoculum cells-10E5,iv) at the dose of 50 mg/kg on 7th day; type: functional; conditions: route oral; summary of the method: as §4
L1210 [30] = assay: In vivo antitumor activity against the L1210 leukemia cell line in mouse species B6D2F1 after peroral administration (inoculum cells-10E5,iv) at the dose of 100 mg/kg on 7th day; type: functional; conditions: route oral; summary of the method: as §4

## CCOC(=O)c1ncn2c(=O)n(CCCl)nnc12
TLX-5 [1]
  T/C: 91%
TLX-5 [2]
  T/C: 98%
L1210 [3]
  T/C: 137%
L1210 [4]
  Survivors: 0
L1210 [5]
  Survivors: 0
TLX-5 [6]
  Survivors: 0
TLX-5 [7]
  T/C: 104%
TLX-5 [8]
  T/C: 89%
TLX-5 [9]
  Survivors: 0
L1210 [10]
  T/C: 120%
TLX-5 [11]
  Survivors: 0
TLX-5 [12]
  T/C: 113%
L1210 [13]
  Survivors: 0
TLX-5 [14]
  Survivors: 0
TLX-5 [15]
  Survivors: 0
L1210 [16]
  T/C: 113%

## O=C(NNc1ccccc1)c1ncn2c(=O)n(CCCl)nnc12
TLX-5 [17]
  T/C: 169%
TLX-5 [18]
  Survivors: 0
TLX-5 [19]
  Survivors: 0
TLX-5 [20]
  T/C: 107%
TLX-5 [21]
  Survivors: 0

## CONC(=O)c1ncn2c(=O)n(CCCl)nnc12
TLX-5 [1]
  T/C: 185%
TLX-5 [2]
  T/C: 103%
TLX-5 [9]
  Survivors: 0
L1210 [22]
  T/C: 205%
TLX-5 [11]
  Survivors: 0
TLX-5 [23]
  Survivors: 0
TLX-5 [12]
  T/C: >325%
L1210 [24]
  T/C: 117%
TLX-5 [25]
  Survivors: 0
L1210 [26]
  T/C: 179%
TLX-5 [27]
  T/C: 116%
TLX-5 [15]
  Survivors: 3
L1210 [28]
  Survivors: 0
L1210 [29]
  Survivors: 0
L1210 [30]
  Survivors: 0
